IC50 and Ki data for 38 molecules are collected here from ChEMBL document CHEMBL3992534, “Design, Synthesis, and Biological Evaluation of Novel, Non-Brain-Penetrant, Hybrid Cannabinoid CB1R Inverse Agonist/Inducible Nitric Oxide Synthase (iNOS) Inhibitors for the Treatment of Liver Fibrosis” (J Med Chem, 2017).

The term IC50 denotes the concentration that gives 50% inhibition. The term Ki denotes the equilibrium dissociation constant of an inhibitor or competing ligand from its target.

Molecules are shown by their SMILES. Some results are limits rather than exact numbers.

The target of assay [1] is T1, Cannabinoid receptor 1 (Mus musculus, UniProt P47746). Put plainly: Inverse agonist at mouse brain CB1R expressed in CHOK1 cell membranes assessed as inhibition of CP55940-stimulated [35S]GTP-gammaS binding measured after 60 mins by scintillation spectrometry.
T1 sequence (P47746 whole entry): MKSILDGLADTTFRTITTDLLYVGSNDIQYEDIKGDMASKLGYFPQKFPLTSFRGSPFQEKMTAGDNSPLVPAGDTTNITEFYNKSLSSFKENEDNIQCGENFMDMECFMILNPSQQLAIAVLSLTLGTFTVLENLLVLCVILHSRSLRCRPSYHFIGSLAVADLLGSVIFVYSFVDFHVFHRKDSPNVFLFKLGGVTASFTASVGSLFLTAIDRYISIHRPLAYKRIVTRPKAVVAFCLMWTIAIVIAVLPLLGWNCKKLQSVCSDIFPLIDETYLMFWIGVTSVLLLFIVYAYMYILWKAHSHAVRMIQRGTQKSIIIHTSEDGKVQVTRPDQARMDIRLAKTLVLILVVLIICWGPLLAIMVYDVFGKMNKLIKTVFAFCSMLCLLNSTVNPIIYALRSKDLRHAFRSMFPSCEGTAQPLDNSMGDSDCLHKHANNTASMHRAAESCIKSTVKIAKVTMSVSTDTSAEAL
Assay [2] has as its target Cannabinoid receptor 2 (Mus musculus, UniProt P47936). The assay can be described thus: Displacement of [3H]CP55940 from mouse CB2R expressed in CHOK1 cell membranes. In short, it runs like this:
(§1)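 Displacement binding isotherms with [3H]-CP55940 as labeled ligand on plasma membranes from CHO-K1 cells expressing CB1R or CB2R. Ki was calculated by the Cheng-Prusoff equation. Values are mean ± SEM of 3 independent experiments, each run in triplicate.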
For orientation: Displacement assays read how much labelled ligand stays bound in the presence of the test substance.

Assay [3] concerns the target T1, Cannabinoid receptor 1. The assay can be described thus: Displacement of [3H]CP55940 from mouse brain CB1R expressed in CHOK1 cell membranes. In short, it runs like this:
as §1

Sequence of Cannabinoid receptor 2 (P47936 whole entry): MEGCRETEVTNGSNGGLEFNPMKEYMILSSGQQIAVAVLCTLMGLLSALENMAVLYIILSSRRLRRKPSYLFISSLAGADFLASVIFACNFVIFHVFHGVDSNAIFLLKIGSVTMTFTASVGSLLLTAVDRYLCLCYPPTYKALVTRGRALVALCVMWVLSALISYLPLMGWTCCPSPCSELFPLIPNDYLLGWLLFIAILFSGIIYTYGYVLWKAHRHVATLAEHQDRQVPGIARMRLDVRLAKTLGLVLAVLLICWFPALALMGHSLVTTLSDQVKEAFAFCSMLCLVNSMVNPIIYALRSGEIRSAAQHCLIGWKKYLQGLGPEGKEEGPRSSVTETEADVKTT

Turning to `CC(C)/C(N)=N\C(=N/S(=O)(=O)c1ccc(Cl)cc1)N1CC(c2ccccc2)C(c2ccc(Cl)cc2)=N1` (stereo not given), the IC50 in assay [1] was > 1000 nM. Also, the inhibition constant (Ki) in assay [2] is > 1000 nM.
Regarding `N/C(=N/C(=N\S(=O)(=O)c1ccc(Cl)cc1)N1CC(c2ccccc2)C(c2ccc(Cl)cc2)=N1)c1ccc(F)cc1F` (stereo not given), in assay [1], the half-inhibitory concentration (IC50) was determined as 22 nM. The molecule further yielded an inhibition constant Ki in assay [2] of 106 nM.
On the same counts, the results for `N/C(=N/C(=N\S(=O)(=O)c1ccc(Cl)cc1)N1CC(c2ccccc2)C(c2ccc(Cl)cc2)=N1)SCCCc1ccccc1` (stereo not given) are 2640 nM and > 1000 nM.
Take `CS/C(N)=N\C(=N/S(=O)(=O)c1ccc(Cl)cc1)N1CC(c2ccccc2)C(c2ccc(Cl)cc2)=N1` (stereo not given): in assay [2], the Ki is > 1000 nM.
As to `CNC(=NS(=O)(=O)c1ccc(Cl)cc1)N1CC(c2ccccc2)C(c2ccc(Cl)cc2)=N1` (stereo not drawn) [RAC-IBIPINABANT], the affinity in assay [3], expressed as Ki, was 8.1 nM. For the same molecule, in assay [1], the half-inhibitory concentration (IC50) amounted to 76 nM.
For `N/C(=N/C(=N\S(=O)(=O)c1ccc(Cl)cc1)N1CC(c2ccccc2)C(c2ccc(Cl)cc2)=N1)SCCc1ccccc1` (stereo not given), in assay [1], the IC50 worked out at 441 nM. Besides, the Ki in assay [2] is > 1000 nM.
The matching figures for `N/C(=N/C(=N\S(=O)(=O)c1ccc(Cl)cc1)N1CC(c2ccccc2)C(c2ccc(Cl)cc2)=N1)C12CC3CC(CC(C3)C1)C2` (stereo not given): 226 nM and > 1000 nM.
For the molecule `N/C(=N/C(=N\S(=O)(=O)c1ccc(Cl)cc1)N1CC(c2ccccc2)C(c2ccc(Cl)cc2)=N1)c1ccc(Cl)cc1` (stereo not given), the figures for the Ki in assay [3] and in assay [2] were 10 nM and 158 nM, respectively. For the same molecule, the 50% inhibitory concentration (IC50) in assay [1] worked out at 18 nM.
With `CCS/C(N)=N\C(=N/S(=O)(=O)c1ccc(Cl)cc1)N1CC(c2ccccc2)C(c2ccc(Cl)cc2)=N1` (stereo not given), the half-inhibitory concentration (IC50) in assay [1] was 534 nM. In addition, the Ki in assay [2] was > 1000 nM.
With `C/C(N)=N\C(=N/S(=O)(=O)c1ccc(Br)cc1)N1CC(c2ccccc2)C(c2ccc(Cl)cc2)=N1` (stereo not given), the IC50 in assay [1] is 19 nM. Moreover, the inhibition constant (Ki) in assay [2] was > 1000 nM.
As to `CS/C(N)=N\C(=N/S(=O)(=O)c1ccc(I)cc1)N1CC(c2ccccc2)C(c2ccc(Cl)cc2)=N1` (stereo not given), the values for the inhibition constant Ki in assay [3] and in assay [2] were 10 nM and > 1000 nM, respectively. Also, in assay [1], the IC50 stood at 65 nM.
`C/C(N)=N\C(=N/S(=O)(=O)c1ccccc1)N1CC(c2ccccc2)C(c2ccc(Cl)cc2)=N1` (stereo not given): the 50% inhibitory concentration (IC50) in assay [1] amounted to 2040 nM. The inhibitory constant (Ki) in assay [2] is > 1000 nM.
On the same counts, the results for `C/C(N)=N\C(=N/S(=O)(=O)c1ccc2ccccc2c1)N1CC(c2ccccc2)C(c2ccc(Cl)cc2)=N1` (stereo not given) are 118 nM and > 1000 nM.
For the molecule `N/C(=N/C(=N\S(=O)(=O)c1ccc(Cl)cc1)N1CC(c2ccccc2)C(c2ccc(Cl)cc2)=N1)c1ccccc1F` (stereo not given), the concentration for half-maximal inhibition (IC50) in assay [1] was 72 nM. The same molecule returned a Ki in assay [2] of 107 nM.
With `C/C(N)=N\C(=N/S(=O)(=O)c1ccc(I)cc1)N1CC(c2ccccc2)C(c2ccc(Cl)cc2)=N1` (stereo not given), the IC50 in assay [1] was found to be 65 nM. In addition, the inhibition constant Ki in assay [2] is > 1000 nM.
As to `C/C(N)=N\C(=N/S(=O)(=O)c1ccc(Cl)cc1)N1CC(c2ccccc2)C(c2ccc(Cl)cc2)=N1` (stereo not given), the inhibitory constant (Ki) in assay [2] was > 1000 nM.
On to `C/C(N)=N\C(=N/S(=O)(=O)c1ccc(F)cc1)N1CC(c2ccccc2)C(c2ccc(Cl)cc2)=N1` (stereo not given), for which the IC50 in assay [1] was 686 nM. In addition, the inhibitory constant (Ki) in assay [2] is > 1000 nM.
Take `C/C(N)=N\C(=N/S(=O)(=O)c1ccc(C(C)C)cc1)N1CC(c2ccccc2)C(c2ccc(Cl)cc2)=N1` (stereo not given): the inhibitory constant (Ki) in assay [3] was 10 nM; in assay [2], > 1000 nM. In addition, the IC50 in assay [1] was 90 nM.
As for `C/C(N)=N\C(=N/S(=O)(=O)c1ccc(OC(F)(F)F)cc1)N1CC(c2ccccc2)C(c2ccc(Cl)cc2)=N1` (stereo not given), the IC50 in assay [1] was determined as 76 nM. Further, the Ki in assay [2] is > 1000 nM.
The matching figures for `C/C(N)=N\C(=N/S(=O)(=O)c1ccc(C(C)(C)C)cc1)N1CC(c2ccccc2)C(c2ccc(Cl)cc2)=N1` (stereo not given): 30 nM and > 1000 nM.
`N/C(=N/C(=N\S(=O)(=O)c1ccc(Cl)cc1)N1CC(c2ccccc2)C(c2ccc(Cl)cc2)=N1)c1ccccc1` (stereo not given): the IC50 in assay [1] came out at 117 nM. The affinity in assay [2] corresponds to a Ki of 1000 nM.
On the same counts, the results for `N/C(=N/C(=N\S(=O)(=O)c1ccc(Cl)cc1)N1CC(c2ccccc2)C(c2ccc(Cl)cc2)=N1)c1cccs1` (stereo not given) are 101 nM and > 1000 nM.
With `COc1ccc(S(=O)(=O)/N=C(\N=C(/C)N)N2CC(c3ccccc3)C(c3ccc(Cl)cc3)=N2)cc1` (stereo not given), the IC50 in assay [1] was 70 nM. In assay [2], the inhibitory constant (Ki) is > 1000 nM.
Regarding `C/C(N)=N\C(=N/S(=O)(=O)c1ccc(C(F)(F)F)cc1)N1CC(c2ccccc2)C(c2ccc(Cl)cc2)=N1` (stereo not given), the results for the inhibition constant (Ki) in assay [3] and in assay [2] were 5.7 nM and > 1000 nM, respectively. The concentration for half-maximal inhibition (IC50) in assay [1] is 40 nM.
For `N/C(=N/C(=N\S(=O)(=O)c1ccc(Cl)cc1)N1CC(c2ccccc2)C(c2ccc(Cl)cc2)=N1)c1ccc(F)cc1` (stereo not given), in assay [1], the concentration for half-maximal inhibition (IC50) amounted to 116 nM. The molecule also gave a Ki in assay [2] of 173 nM.
On the same counts, the results for `CC(C)(C)/C(N)=N\C(=N/S(=O)(=O)c1ccc(Cl)cc1)N1CC(c2ccccc2)C(c2ccc(Cl)cc2)=N1` (stereo not given) are 182 nM and > 1000 nM.
On the same counts, the results for `N/C(=N/C(=N\S(=O)(=O)c1ccc(Cl)cc1)N1CC(c2ccccc2)C(c2ccc(Cl)cc2)=N1)c1ccncc1` (stereo not given) are 603 nM and > 1000 nM.
The matching figures for `N/C(=N/C(=N\S(=O)(=O)c1ccc(Cl)cc1)N1CC(c2ccccc2)C(c2ccc(Cl)cc2)=N1)SCc1ccccc1` (stereo not given): 213 nM and > 1000 nM.
Take `N/C(=N/C(=N\S(=O)(=O)c1ccc(Cl)cc1)N1CC(c2ccccc2)C(c2ccc(Cl)cc2)=N1)c1ccc(Br)cc1` (stereo not given): the Ki in assay [2] was > 1000 nM.
In the case of `CS/C(N)=N\C(=N/S(=O)(=O)c1ccc2ccccc2c1)N1CC(c2ccccc2)C(c2ccc(Cl)cc2)=N1` (stereo not given), the Ki in assay [3] was 29 nM; in assay [2], > 1000 nM. In assay [1], the concentration for half-maximal inhibition (IC50) stood at 2670 nM.
For the molecule `N/C(COc1ccccc1)=N/C(=N\S(=O)(=O)c1ccc(Cl)cc1)N1CC(c2ccccc2)C(c2ccc(Cl)cc2)=N1` (stereo not given), in assay [1], the IC50 is 125 nM. In addition, in assay [2], the inhibition constant Ki was > 1000 nM.
On the same counts, the results for `CC(C)S/C(N)=N\C(=N/S(=O)(=O)c1ccc(Cl)cc1)N1CC(c2ccccc2)C(c2ccc(Cl)cc2)=N1` (stereo not given) are 395 nM and > 1000 nM.
As to `COc1cccc(/C(N)=N\C(=N/S(=O)(=O)c2ccc(Cl)cc2)N2CC(c3ccccc3)C(c3ccc(Cl)cc3)=N2)c1` (stereo not given), the 50% inhibitory concentration (IC50) in assay [1] turned out to be 33 nM. In addition, in assay [2], the inhibition constant (Ki) turned out to be 161 nM.
In the case of `CS/C(N)=N\C(=N/S(=O)(=O)c1ccc(C(F)(F)F)cc1)N1CC(c2ccccc2)C(c2ccc(Cl)cc2)=N1` (stereo not given), the Ki was 63 nM in assay [3] and > 1000 nM in assay [2]. The IC50 in assay [1] is 97 nM.
On the same counts, the results for `N/C(=N/C(=N\S(=O)(=O)c1ccc(Cl)cc1)N1CC(c2ccccc2)C(c2ccc(Cl)cc2)=N1)c1ccccn1` (stereo not given) are 26 nM, > 1000 nM and 33 nM.
For the molecule `C/C(N)=N\C(=N/S(=O)(=O)c1ccc(C)cc1)N1CC(c2ccccc2)C(c2ccc(Cl)cc2)=N1` (stereo not given), the half-maximal inhibitory concentration (IC50) in assay [1] came out at 113 nM. In addition, in assay [2], the Ki was > 1000 nM.
On the same counts, the results for `N/C(=N/C(=N\S(=O)(=O)c1ccc(Cl)cc1)N1CC(c2ccccc2)C(c2ccc(Cl)cc2)=N1)C1CC1` (stereo not given) are 241 nM and > 1000 nM.
The matching figures for `N/C(=N/C(=N\S(=O)(=O)c1ccc(Cl)cc1)N1CC(c2ccccc2)C(c2ccc(Cl)cc2)=N1)c1cccc(Br)c1` (stereo not given): 292 nM and 250 nM.
